Experimental data taken from ChEMBL document CHEMBL3632514, “Radiolabelling and positron emission tomography of PT70, a time-dependent inhibitor of InhA, the Mycobacterium tuberculosis enoyl-ACP reductase” (Bioorg Med Chem Lett, 2015).

Legend:
Lung [1] = assay: Drug uptake in mouse lung measured at 20 mins; format: ADME, tissue-based; settings: in vivo
Summary of the method: (§1)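 Healthy mice were injected with [11C]-labelled tracer. Tissue radioactivity was measured at 20, 40 and 60 min post-injection and expressed as % injected dose/gram. Values are mean ± SD of three animals.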

Spleen [2] = assay: Drug uptake in mouse spleen measured at 20 mins; format: ADME, tissue-based; settings: in vivo; summary of the method: as §1
Liver [3] = assay: Drug uptake in mouse liver measured at 40 mins; format: ADME, tissue-based; settings: in vivo; summary of the method: as §1
Brain = assay: Drug uptake in iv dosed baboon brain measured over 15 to 90 mins by PET image analysis; format: ADME, organism-based; settings: papio anubis, in vivo
Summary of the method: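 Baboon PET after i.v. radiolabelled drug, with images acquired for 90 min. Dose-corrected coronal images were summed over 15–90 min. Time-activity curves came from manually drawn regions of interest.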

[4] = Drug uptake in iv dosed baboon kidney measured over 90 mins by PET image analysis; format: ADME, organism-based; settings: papio anubis, in vivo, 1.5 h
Summary of the method: (§2)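 Dynamic PET scan of baboons over 90 min after i.v. [11C]-labelled radiotracer. Peripheral organ time-activity curves were derived from regions of interest drawn manually on the images.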

[5] = Drug uptake in iv dosed baboon heart measured over 90 mins by PET image analysis; format: ADME, organism-based; settings: papio anubis, in vivo, 1.5 h; summary of the method: as §2
[6] = Drug uptake in iv dosed baboon spleen measured over 90 mins by PET image analysis; format: ADME, organism-based; settings: papio anubis, in vivo, 1.5 h; summary of the method: as §2
Spleen [7] = assay: Drug uptake in mouse spleen measured at 60 mins; format: ADME, tissue-based; settings: in vivo, 1 h; summary of the method: as §1
[8] = Drug uptake in iv dosed baboon liver measured over 90 mins by PET image analysis; format: ADME, organism-based; settings: papio anubis, in vivo, 1.5 h; summary of the method: as §2
Spleen [9] = assay: Drug uptake in mouse spleen pretreated with unlabelled compound for 1 hr followed by radiolabeled compound treatment measured after 20 mins by PET image analysis; format: ADME, tissue-based; settings: in vivo
Summary of the method: (§3)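 Mice received a 200 mg/kg predose of unlabelled compound 1 h before [11C]-tracer injection. Tissue radioactivity was read 20 min after the tracer and given as % injected dose/gram, mean ± SD of three animals.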

Liver [10] = assay: Drug uptake in mouse liver measured at 60 mins; format: ADME, tissue-based; settings: in vivo, 1 h; summary of the method: as §1
Spleen [11] = assay: Drug uptake in mouse spleen measured at 40 mins; format: ADME, tissue-based; settings: in vivo; summary of the method: as §1
Blood [12] = assay: Drug uptake in mouse blood measured at 60 mins; format: ADME, tissue-based; settings: 1 h; summary of the method: as §1
[13] = Drug uptake in iv dosed baboon lung measured over 90 mins by PET image analysis; format: ADME, organism-based; settings: papio anubis, in vivo, 1.5 h; summary of the method: as §2
Blood [14] = assay: Drug uptake in mouse blood measured at 40 mins; format: ADME, tissue-based; summary of the method: as §1
[15] = Drug uptake in iv dosed baboon blood measured over 90 mins by PET image analysis; format: ADME, organism-based; settings: papio anubis, in vivo, 1.5 h; summary of the method: as §2
Lung [16] = assay: Drug uptake in mouse lung measured at 40 mins; format: ADME, tissue-based; settings: in vivo; summary of the method: as §1
Kidney [17] = assay: Drug uptake in mouse kidney measured at 40 mins; format: ADME, tissue-based; settings: in vivo; summary of the method: as §1
Lung [18] = assay: Drug uptake in mouse lung measured at 60 mins; format: ADME, tissue-based; settings: in vivo, 1 h; summary of the method: as §1
[19] = Drug uptake in iv dosed baboon gallbladder measured over 90 to 120 mins by PET image analysis; format: ADME, organism-based, Gall bladder; settings: papio anubis, in vivo
Kidney [20] = assay: Drug uptake in mouse kidney measured at 20 mins; format: ADME, tissue-based; settings: in vivo; summary of the method: as §1
Lung [21] = assay: Drug uptake in mouse lung pretreated with unlabelled compound for 1 hr followed by radiolabeled compound treatment measured after 20 mins by PET image analysis; format: ADME, tissue-based; settings: in vivo; summary of the method: as §3
Kidney [22] = assay: Drug uptake in mouse kidney measured at 60 mins; format: ADME, tissue-based; settings: in vivo, 1 h; summary of the method: as §1
Blood [23] = assay: Drug uptake in mouse blood measured at 20 mins; format: ADME, tissue-based; summary of the method: as §1
[24] = tested on: Mycobacterium tuberculosis; assay: Binding affinity to Mycobacterium tuberculosis InhA assessed as residence time
[25] = tested on: Mycobacterium tuberculosis; assay: Binding affinity to Mycobacterium tuberculosis InhA:NAD+ complex expressed in Escherichia coli BL21(DE3)pLysS assessed as residence time
[26] = Plasma protein binding in baboon after 10 mins; format: ADME, cell-free; settings: papio anubis
[27] = Octanol-phosphate buffer partition coefficient, log D of the compound at pH 7.4; format: physicochemical; settings: octanol/water
Summary of the method: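 Partitioning between octanol and pH 7.4 phosphate buffer, with the carbon-11 radiolabel used to report drug concentration in each phase.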

For `CCCCCCc1ccc(Oc2ccccc2[11CH3])c(O)c1`, the Drug uptake (Lung [1]) was 1.36 %ID/cc, the Drug uptake (Spleen [2]) was 1.82 %ID/cc and the Drug uptake (Liver [3]) was 15.7 %ID/cc. The Drug uptake (Brain) was “Active”, the Drug uptake [4] was “Active” and the Drug uptake [5] was “Not Active”. The Drug uptake [6] was “Active”, the Drug uptake (Spleen [7]) was 0.21 %ID/cc and the Drug uptake [8] was “Active”. The Drug uptake (Spleen [9]) was “Active”, the Drug uptake (Liver [10]) was 14.09 %ID/cc and the Drug uptake (Spleen [11]) was 0.93 %ID/cc. The Drug uptake (Blood [12]) was 0.55 %ID/cc, the Drug uptake [13] was “Not Active” and the Drug uptake (Blood [14]) was 1.46 %ID/cc. The Drug uptake [15] was “Not Active”, the Drug uptake (Lung [16]) was 1.26 %ID/cc and the Drug uptake (Kidney [17]) was 1.45 %ID/cc. The Drug uptake (Lung [18]) was 1.35 %ID/cc, the Drug uptake [19] was “Active” and the Drug uptake (Kidney [20]) was 2.21 %ID/cc. For the same compound, the Drug uptake (Lung [21]) was “Active”, the Drug uptake (Kidney [22]) was 0.31 %ID/cc and the Drug uptake (Blood [23]) was 1.7 %ID/cc.
Work on `NC(=O)C1=CN([C@@H]2O[C@H](COP(=O)(O)OP(=O)(O)OC[C@H]3O[C@@H](n4cnc5c(N)ncnc54)[C@H](O)[C@@H]3O)[C@@H](O)[C@H]2O)C=C[C@@H]1C(=O)c1ccncc1` yielded a TIME [24] of 1 h.
With `CCCCCCc1ccc(Oc2ccccc2C)c(O)c1` the TIME [25] was 0.4 h, the PPB [26] was 99.76% and the logD [27] was 3.65.
For `CCCCCCc1ccc(Oc2ccccc2[11C]#N)c(O)c1`, the Drug uptake (Brain) was “Active”.
